Data on one compound can be found in ChEMBL document CHEMBL1138564, “Microwave-induced synthesis and anti-microbial activities of 7,10,11,12-tetrahydrobenzo[c]acridin-8(9H)-one derivatives” (2009).

What all share (format): functional
For one assay, the system named is Lipomyces lipofer. The assay can be described thus: Antimicrobial activity against Lipomyces lipofer NCIM 3252 at 10 ug/disk after 72 hrs by disk diffusion method. The conditions noted are these: NCIM 3252, 72 h, read-out: DIZ. In a few lines:
(§1)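 Disc diffusion on Sabouraud's dextrose agar. 100 µl of fungal suspension at 10⁶ CFU/ml is spread on the plate. Discs carry test compounds at two loadings in DMSO; DMSO alone is the negative control. Clotrimazole disc is the positive reference. Plates are incubated at 27 °C for 72 h, and the zone of inhibition diameter is measured.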

The next assay concerns Aspergillus niger. The assay can be described thus: Antimicrobial activity against Aspergillus niger NCIM 902 at 10 ug/disk after 72 hrs by disk diffusion method. To be noted: NCIM 902, 72 h, read-out: DIZ. In a few lines:
as §1
On the technique in general: Agar diffusion results depend on both activity and mobility in agar.

The next assay relates to Aspergillus flavus. As to the kind of experiment: Antimicrobial activity against Aspergillus flavus NCIM 902 at 10 ug/disk after 72 hrs by disk diffusion method. To be noted: NCIM 535, 72 h, in the assay text read “NCIM 535” for “NCIM 902”, read-out: DIZ. In a few lines:
as §1

The subject of a further assay is Aspergillus parasiticus. The assay can be described thus: Antimicrobial activity against Aspergillus parasiticus NCIM 904 at 10 ug/disk after 72 hrs by disk diffusion method. To be noted: NCIM 904, 72 h, read-out: DIZ. In a few lines: as §1
The next assay relates to Aspergillus fumigatus. The assay can be described thus: Antimicrobial activity against Aspergillus fumigatus NCIM 902 at 10 ug/disk after 72 hrs by disk diffusion method. The conditions noted are these: NCIM 902, 72 h, read-out: DIZ. In a few lines: as §1
For another assay, the system named is Rhodotorula mucilaginosa. As to the kind of experiment: Antimicrobial activity against Rhodotorula rubra NCIM 3174 at 10 ug/disk after 72 hrs by disk diffusion method. The conditions noted are these: NCIM 3174, 72 h, read-out: DIZ. In a few lines: (§2)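 Clotrimazole reference disc at 10 µg/disc. Fungal inoculum of 100 µl at 10⁶ CFU/ml was spread on Sabouraud's dextrose agar and incubated at 27 °C for 72 h. The read-out was inhibition zone diameter.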

A further assay concerns Trichoderma viride. The assay can be described thus: Antimicrobial activity against Trichoderma viride NCIM 1195 at 10 ug/disk after 72 hrs by disk diffusion method. The conditions noted are these: NCIM 1195, 72 h, read-out: DIZ. In a few lines:
as §2

The subject of the next assay is Penicillium chrysogenum. The assay can be described thus: Antimicrobial activity against Penicillium chrysogenum NCIM 707 at 10 ug/disk after 72 hrs by disk diffusion method. To be noted: NCIM 707, 72 h, read-out: DIZ. In a few lines: as §1

With `Clc1ccccc1C(c1ccccc1)(c1ccccc1)n1ccnc1` [CLOTRIMAZOLE], the zone of inhibition at 10 µg/disc was 18 mm with Lipomyces lipofer; 16 mm with Aspergillus niger; 16 mm in the assay with Aspergillus flavus; 18 mm with Aspergillus parasiticus; 18 mm in the assay on Aspergillus fumigatus; 17 mm in the assay with Rhodotorula mucilaginosa. The zone of inhibition at 10 µg/disc in the assay with Trichoderma viride worked out at 19 mm; with Penicillium chrysogenum it was 21 mm.
